Molecular target: T1, Steroid 17-alpha-hydroxylase/17,20 lyase (Homo sapiens, UniProt P05093)
T1 sequence (P05093 whole entry): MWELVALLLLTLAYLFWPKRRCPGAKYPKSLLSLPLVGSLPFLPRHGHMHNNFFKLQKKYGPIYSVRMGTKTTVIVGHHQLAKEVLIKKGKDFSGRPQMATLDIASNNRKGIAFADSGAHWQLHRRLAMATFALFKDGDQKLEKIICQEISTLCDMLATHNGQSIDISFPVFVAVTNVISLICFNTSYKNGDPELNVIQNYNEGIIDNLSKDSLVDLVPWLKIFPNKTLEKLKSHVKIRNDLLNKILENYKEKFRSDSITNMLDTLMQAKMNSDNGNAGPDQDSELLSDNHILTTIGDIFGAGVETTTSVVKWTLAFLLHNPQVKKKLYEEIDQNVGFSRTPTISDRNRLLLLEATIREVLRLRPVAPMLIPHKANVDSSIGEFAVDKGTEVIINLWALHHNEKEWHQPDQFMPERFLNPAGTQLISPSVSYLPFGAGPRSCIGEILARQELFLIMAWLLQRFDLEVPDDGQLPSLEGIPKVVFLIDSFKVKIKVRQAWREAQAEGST
Assay: In vitro cytochrome P450 17A1 inhibition was assayed using the rapid acetic acid releasing assay (AARA), utilizing intact P450c17-expressing Escherichia coli or P450c17-LNCaP cells as the enzyme source.
Procedure, shortened: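 Enzyme source was intact E. coli expressing P450c17 or P450c17-LNCaP cells. Substrate was [21-3H]-17α-hydroxypregnenolone, and CYP17 activity was read as tritiated acetic acid released by C-21 side-chain cleavage. Each compound was tested at five or more concentrations, in triplicate. IC50 was taken directly from plots of % inhibition versus concentration and reported as the mean of triplicate experiments.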

| SMILES | IC50 |
| --- | --- |
| C/C(=N/O)C1=CC=C2[C@@H]3CCC4=CC(=O)CC[C@]4(C)[C@H]3CC[C@]12C | 1700 nM |
| C/C(=N/O)[C@@]1(O)CC[C@H]2[C@@H]3CC=C4C[C@@H](O)CC[C@]4(C)[C@H]3CC[C@@]21C | 12000 nM |
| C[C@]12CC[C@@H](O)CC1=CC[C@@H]1[C@@H]2CC[C@]2(C)C(=C/C=N/O)CC[C@@H]12 | 320 nM |
| C[C@]12CC[C@H](O)CC1=CCC1C2CC[C@@]2(C)C1CC[C@H]2c1ccncn1 (some centres undefined) | 225 nM |
| C[C@]12CCC3C(CC=C4C[C@@H](O)CC[C@@]43C)C1C/C(=N\O)C2 (some centres undefined) | 628 nM |
| C[C@]12CC[C@H](O)CC1=CCC1C2CC[C@]2(C)C(n3nccn3)=CCC12 (some centres undefined) | 3700 nM |
| C[C@]12CCC(=O)C=C1CCC1C2CC[C@]2(C)C(n3cncn3)=CCC12 (some centres undefined) | 1200 nM |
| C[C@]12CC[C@H](O)CC1=CCC1C2CC[C@]2(C)C(n3cnnn3)=CCC12 (some centres undefined) | 2600 nM |
| C[C@]12CCC(=O)C=C1CCC1C2CC[C@]2(C)C(n3ccnc3)=CCC12 (some centres undefined) | 150 nM |
| C[C@]12CC[C@H](O)CC1=CCC1C2CC[C@]2(C)C(n3cncn3)=CCC12 (some centres undefined) | 800 nM |
| CC(=O)O[C@H]1CCC2C3C=CC4=CC(=O)C=C[C@]4(C)C3CC[C@@]21C (some centres undefined) | 660 nM |
| C=C1C[C@@]2(C)C(=CC1=O)CCC1C2CC[C@@]2(C)C1CC[C@]2(C)OC(C)=O (some centres undefined) | 562 nM |
| C[C@]12CC[C@H](O)CC1=CCC1C2CC[C@]2(C)C(c3cncnc3)=CCC12 (some centres undefined) | 500 nM |
| C[C@]12CCC3C(CC=C4C[C@@H](O)CC[C@@]43C)C1CCC2C/C=N/O (some centres undefined) | 450 nM |
| C[C@]12CCC(=O)C=C1CCC1C2CC[C@]2(C)C(n3cnc4ccccc43)=CCC12 (some centres undefined) | 915 nM |
| C[C@]12CCC(=O)C=C1CCC1C2CC[C@]2(C)C(n3ccnn3)=CCC12 (some centres undefined) | 387 nM |
| C[C@]12CC[C@H](O)CC1=CCC1C2CC[C@]2(C)C(=N/N)/C(=N/O)CC12 (some centres undefined) | 5900 nM |
| C[C@]12CC[C@H](O)CC1=CCC1C2CC[C@]2(C)C(n3ccnn3)=CCC12 (some centres undefined) | 377 nM |
| C[C@]12CCC(=O)C=C1CCC1C2CC[C@]2(C)C(c3ccno3)=CCC12 (some centres undefined) | 1000 nM |
| CC(CCC(=O)OC1CC2CC=CC1C2)[C@H]1CCC2C3CC=C4C[C@@H](O)CC[C@]4(C)C3CCC21 (some centres undefined) | 617 nM |
| C[C@]12CC[C@H](O)CC1=CCC1C2CC[C@]2(C)C(n3ncnn3)=CCC12 (some centres undefined) | 1400 nM |
| C[C@]12CC[C@H](O)CC1=CC[C@@H]1[C@@H]2CC[C@]2(C)C(c3cccnc3)=CC[C@@H]12 [ABIRATERONE] | 800 nM |
| C[C@]12CC[C@H](O)CC1=CCC1C2CC[C@]2(C)/C(=N/NC(N)=O)CCC12 (some centres undefined) [NRB 03731] | 178 nM |
| CCC(=O)O[C@H]1CC[C@H]2[C@@H]3CCC4=CC(=O)CC[C@]4(C)[C@H]3CC[C@]12C [TESTOSTERONE PROPIONATE] | 56 nM |

Molecular target: T1, Steroid 17-alpha-hydroxylase/17,20 lyase
Assay: In vitro Cytochrome P450 17A1 inhibition in rapid acetic acid releasing assay (AARA) using intact P450c17-expressing Escherichia coli or P450c17-LNCaP cells as the enzyme source at 1 mM
Procedure, shortened: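 Acetic acid releasing assay using intact P450c17-expressing E. coli or P450c17-LNCaP cells with [21-3H]-17α-hydroxypregnenolone as substrate. Activity was read as tritiated acetic acid formed from C-21 side-chain cleavage. Percent inhibition was recorded at a single inhibitor concentration of 1 mM.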

| SMILES | inhibition at 1000 µM |
| --- | --- |
| CS(=O)(=O)Nc1cc(Cc2cc(NS(C)(=O)=O)cc(C(F)(F)F)c2)cc(C(F)(F)F)c1 | ~25% |

Molecular target: T1, Steroid 17-alpha-hydroxylase/17,20 lyase

| SMILES | Ki |
| --- | --- |
| c1ccc(-c2ccc(C(c3ccccc3)n3ccnc3)cc2)cc1 (centres undefined) [BIFONAZOLE] | 56.5 nM |
| Clc1ccc(COC(Cn2ccnc2)c2ccc(Cl)cc2Cl)cc1 (centres undefined) [ECONAZOLE] | 325 nM |
| Clc1ccc(COC(Cn2ccnc2)c2ccc(Cl)cc2Cl)c(Cl)c1 (centres undefined) [MICONAZOLE] | 243 nM |
| Clc1ccc(C(Cn2ccnc2)OCc2ccsc2Cl)c(Cl)c1 (centres undefined) [TIOCONAZOLE] | 505 nM |

— ChEMBL document CHEMBL1145784, “Three dimensional pharmacophore modeling of human CYP17 inhibitors. Potential agents for prostate cancer therapy” (J Med Chem, 2003)
